From ChEMBL document CHEMBL4513216, “Probing the Open Global Health Chemical Diversity Library for Multistage-Active Starting Points for Next-Generation Antimalarials” (ACS Infect Dis, 2020)

Test: Toxicity liver stage against HepG2, at 10uM
Type: cell-based
Design: test concentration 10 uM, cell line HepG2-A16-CD81EGFP
Details: human, HepG2-A16-CD81EGFP cells; read-out: INHIBITION
Outline: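 Uninfected HepG2-A16-CD81EGFP cells, 3 × 10^3 per well, 1536-well, plated on prespotted compound at 10 μM final, parasite-free screening media added to match infected plates; puromycin 10 μM positive, DMSO 0.5% negative; run in parallel with 48 h PbLuc assay at 37 °C, 5% CO2; viability by CellTiter-Glo luminescence, normalized to controls.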

Row | SMILES | cytotoxicity at 10 µM [%]
1 | O=C(NCCc1cccc(F)c1)c1nc2c(s1)CCCN2C(=O)C1CC1 | -91.4
2 | CNC(=O)CN(C)C(=O)c1cc(Cl)c(Cl)n1C | 4.4
3 | CNS(=O)(=O)CCCN(C)Cc1cc(C)ccc1OC | -61
4 | CCCN(CCC)S(=O)(=O)NCCc1cc(C)ccc1OC | 7.75
5 | CCS(=O)(=O)N1CCC2(CC(=O)N(c3cnn(C)c3)C2)C1 (configuration not stated) | 6.92
6 | Cc1cc(C(C)NC(=O)Cn2nc(C)c3ccccc3c2=O)c(C)o1 (configuration not stated) | -5.3
7 | COC1CCCN(c2nc(C)nc3c2CCN(Cc2ccco2)CC3)C1 (configuration not stated) | 2.02
8 | CC(C)Cc1nc(CS(=O)(=O)C(C)C(=O)N2CCOCC2)no1 (configuration not stated) | 3.13
9 | O=C(NC1CCCC1)N1CC[C@H]2[C@H]1CCN2c1nncs1 | -7.73
10 | Oc1nc(N2CCOCC2)nc2c1CCN(Cc1ccc(F)cc1)CC2 | -4.14
11 | CCN1CC2(CC1=O)CN(Cc1cnn(C)c1)CCN(C(C)=O)C2 (configuration not stated) | -12.5
12 | O=C1NCCN1CCNc1cc(-c2ccccc2)nc2ccnn12 | -10.7
13 | Cc1cc(C(=O)NCc2ccc(F)cc2)c2c(C3CCNC3)noc2n1 (configuration not stated) | 7.08
14 | CCN(c1cccc(F)c1)S(=O)(=O)c1cc(C(=O)O)cc2c1CCC2 | 10.5
15 | Cc1ccc(OCC2CCCN(C(=O)CCn3ccccc3=O)C2)cc1 (configuration not stated) | -4.27
16 | CCOc1c(F)cccc1C(=O)N(C)CCn1cccn1 | 3.76
17 | O=C1CC2(CCN(CCO)C2)CN1c1cccc(F)c1 (configuration not stated) | -149
18 | Cc1cccc(CN2CC[C@@H]3[C@@H]2CCN3C(=O)c2cnoc2C)n1 | -21.1
19 | CC(C)=CCN1CCN(C(=O)c2snnc2C)[C@H]2CS(=O)(=O)C[C@H]21 | -0.987
20 | CC(C)c1cc(NCC2(N(C)C)CCCC2)ncn1 | 4.22
21 | CCOCCOc1ccccc1C(=O)N1CCCC(c2ncc[nH]2)C1 (configuration not stated) | -14.2
22 | CN(C)c1ncccc1CNS(=O)(=O)c1ccc(F)cc1F | -3
23 | O=C1CCCN1Cc1ncn2c1CN(C(=O)N1CCCC1)CCC2 | -2.36

Row | SMILES | cytotoxicity at 10 µM [%]
24 | COc1cccc(C(=O)NCC(O)c2cccs2)c1 (configuration not stated) | -22.4
25 | NC(=O)c1c(NC(=O)CCCC(=O)O)sc2c1CCc1ccccc1-2 | -1.25
26 | COCCNC(=O)Cn1cc(OCc2ccccc2)c(=O)cc1CO | -7.44
27 | Cc1ccc(C(=O)N2CCn3cc(CN(C)Cc4ccco4)nc3C2)o1 | 12.4
28 | COc1ccnc(N2CCN(C(=O)c3csc(C4CC4)n3)CC2)n1 | 4.85
29 | O=C(Cn1cc(I)cn1)N1CCNC1=O | 1.53
30 | CCn1c(C)nnc1SCCNC(=O)c1cnc(C(C)(C)C)nc1O | -6.14
31 | CO[C@H]1CCN(C(=O)c2ccc3[nH]nnc3c2)C[C@@]12CCCO2 | -5.38
32 | CN1CC2(CCN(C(=O)Cc3ccccn3)CC2)OCC1=O | -3.39
33 | Cc1cc(SCC(=O)O)nc2nn(CC(F)F)c(C)c12 | 45.5
34 | CCN(CC1CN(Cc2ccn(C(C)C)n2)CCO1)c1cccnn1 (configuration not stated) | 5.06
35 | Cc1ccc(NC(=O)CNc2ccn(CC(N)=O)n2)c(Cl)c1 | 4.44
36 | CN(C)CCN1CC(C(=O)NCc2cn3cccnc3n2)CC1=O (configuration not stated) | -4.29
37 | Cc1ccsc1[C@@H]1CCN(C(=O)Cc2ccc(O)cc2)C[C@H]1O | -2.59
38 | CCc1nc(Nc2ccc(C(=O)NC)cc2)c2c(n1)c(C)nn2CC | 9.38
39 | CCCN1CC2(CCN(C)CC2)CC1C(=O)NCCn1cc(C)cn1 (configuration not stated) | -22.9
40 | Cn1cnc2cc(C(=O)NS(=O)(=O)c3ccc(F)cc3)ccc21 | -8.95
41 | C=C(C)CN(CC)C(=O)c1cc(F)ccc1NS(C)(=O)=O | -2.12
42 | Cc1cc(CN2CCC=C(CN(C)C(=O)c3ccco3)C2)no1 | 6.65
43 | O=C(NCc1ccccc1)[C@H]1C[C@H]2CN(C(=O)NC3CCCC3)C[C@@H]1O2 | 2.17
44 | COc1ccnc(N2CCN(C(C)c3nc(C)no3)CC2)n1 (configuration not stated) | -1.33
45 | c1cn(Cc2nnc(C3CCN(C4CCCCC4)CC3)n2C2CC2)cn1 | -6.79
46 | c1ccc(Cn2ccnc2CNC2CCCOc3ccccc32)cc1 (configuration not stated) | -4.34

Row | SMILES | cytotoxicity at 10 µM [%]
47 | Cc1ncsc1CCC(=O)NC1CCN(c2ncccc2C#N)CC1 | 0.84
48 | CC(C)c1ccc(-c2nnn(CCNS(C)(=O)=O)n2)cc1 | -3.51
49 | CN1CCCC1CNC(=O)c1nnn(-c2ccc(F)cc2)c1C1CC1 (configuration not stated) | -15.9
50 | CSc1ncccc1C(=O)N1C[C@@H]2CC[C@H]1CN(C(=O)N(C)C)C2 | 1.71
51 | COCCN(Cc1ccco1)c1ncc(C#N)cc1Cl | -2.66
52 | Cc1ccc2c(ccn2CCC(=O)O)c1 | -3.69
53 | CCN1CC2(CCN(CCOCCO)CC2)CC(c2ccccc2)C1=O (configuration not stated) | 42.4
54 | Cc1nc(C)c(C(=O)N2CCc3cc(F)ccc3C2C)o1 (configuration not stated) | 10.5
55 | CCS(=O)(=O)N1CC[C@H](OC)[C@@H]1Cc1ccncc1 | 5.43
56 | Cc1cccc(N(CCC(N)=O)CC(=O)Nc2cc(Cl)ccc2Cl)c1 | 11.3
57 | Cc1cc(C2CCC2)nc(N2CC(n3cccn3)C2)n1 | -3.59
58 | O=c1c2cnc(N3CCCC3)nc2ccn1-c1cccc(F)c1 | 3.36
59 | CCOc1ccc(NC(=O)c2oc(CC)cc2C)cc1CO | 2.05
60 | O=C(CCN1CCCO1)NC1CCCN(CC2CCCCC2)C1 (configuration not stated) | 7.3
61 | CC1CCc2nc(O)c(C(=O)NCCc3cccs3)cc2C1 (configuration not stated) | 0.106
62 | CCn1nc(C)c(CNCCn2cc(C)cn2)c1C | -4.91
63 | CCOc1ccnc(N2CCN(C(=O)CCc3ccncc3)CC2)n1 | -0.662
64 | Cn1c(CN2CC[C@](C)(O)C(C)(C)C2)cc2ccccc21 | -3.6
65 | Cc1nn(C)c2ncnc(N(C)CC3CCN(CC(C)C)C3)c12 (configuration not stated) | -5.79
66 | CN1CCN(c2ccccc2CNC(=O)Cc2cccc(F)c2)CC1 | -6.29
67 | O=C(Nc1cc(F)ccc1OCC1CCCO1)N1CCSCC1 (configuration not stated) | -1.79
68 | CS(=O)(=O)N1Cc2ccccc2CC2(CCN(Cc3ccncc3)C2)C1 (configuration not stated) | 4.59
69 | Cc1cccc(OCCCNC(=O)NC(C)c2nncn2C)c1 (configuration not stated) | -7.5

Row | SMILES | cytotoxicity at 10 µM [%]
70 | CC(C)NC(=O)CCNC(=O)c1cc(F)ccc1NS(C)(=O)=O | -4.24
71 | Cc1nc(-c2cccc(N3CCC(NC4CCOCC4)CC3)c2)cs1 | -10.1
72 | CC(C)C1CN(c2cnccn2)CCC(=O)N1Cc1ccc(F)cc1 (configuration not stated) | 3.67
73 | CCC(C)C(=O)NCCCn1nc(C)cc1C (configuration not stated) | 0.0879
74 | CS(=O)(=O)CCC(=O)Nc1nccn1Cc1ccccc1Cl | -5.98
75 | Cc1ncc2c(n1)CN(CC(=O)Nc1ccc(Cl)cn1)CC2 | -6.19
76 | O=C(O)c1cc(C=Cc2ccccc2)ncn1 | 5.17
77 | COCc1csc(NC(=O)NCc2ccc(C)s2)n1 | 2.44
78 | COc1ccc(S(=O)(=O)N2CCOC(Cn3ccnc3)C2)cc1 (configuration not stated) | 7.25
79 | O=C(CN1CCOC1=O)N1CCc2nnc(-c3ccccc3)n2CC1 | -16.2
80 | CN(C)CCN1CCc2ncc(CN(C)Cc3ccco3)n2CC1 | -6.26
81 | Cc1ccc(CN(C(=O)NCc2nnc3n2CCCCC3)C2CC2)o1 | 9.35
82 | Cc1noc([C@H]2C[C@@H]3CCN(CC4CCOCC4)C[C@H]3O2)n1 | -103
83 | O=C(CN(CC1CCC1)CC(F)(F)F)N1CCCC1 | 1.84
84 | CCn1nc(C)c(NC(=O)C(C)C)c1C | 1.73
85 | COC(=O)c1cc(C)nc(N2CCN(Cc3ccn(C(C)C)c3)CC2)n1 | 9.77
86 | Cn1cnc2c1C(C(=O)N1CCOCC1)N(C(=O)c1ccccc1)CC2 (configuration not stated) | -0.388
87 | COc1ccc(-c2noc(C(N)CCSC)n2)cc1 (configuration not stated) | -7.27
88 | CCOc1ccc(CN2CCNC(C(=O)NC3CC3)C2)cc1CO (configuration not stated) | 2.95
89 | CN(Cc1ccn[nH]1)C(=O)CCC(=O)NC1CCCC1 | 0.324
90 | CCC(C)N1CCc2nc(N3CCCC3)nc(NC(C)C)c2C1 (configuration not stated) | 8.53
91 | COc1ccc(-c2c[nH]c([C@@H]3COCCN3)n2)cc1 | -4.84
92 | O=C(O)C1(Oc2ccccc2F)CCN(C/C=C/c2ccco2)CC1 | -6.49

Row | SMILES | cytotoxicity at 10 µM [%]
93 | c1csc(-c2noc(C3CNC3)n2)c1 | -5.39
94 | COCc1nc(C(=O)OCC2CCN(c3ccccc3)C2)cs1 (configuration not stated) | -1.31
95 | CC(=O)N1CCCn2nc(CNS(=O)(=O)Cc3ccccc3)cc2C1 | -6.19
96 | O=C(C1CCC1)N1CCCC1c1nnc2n1CCCCC2 (configuration not stated) | 1.26
97 | Cc1nc(CNc2ncc(Br)cn2)n[nH]1 | -3.47
98 | CN1CC2(CCN(Cc3cccnc3)CC2)c2cccc(F)c21 | 10.7
99 | Cc1cc(N2CCCC(O)(CN(C)C)C2)c2cc3c(cc2n1)OCO3 (configuration not stated) | 0.935
100 | CN1CCCC1c1cccc(Cc2ccccc2F)n1 (configuration not stated) | 7.31
101 | O=C(NC[C@H]1C[C@@H]2CCN1C[C@@H]2CN1CCCCC1)Nc1ccsc1 | -1.31
102 | COc1ccccc1N1CCC(N2CCOC(C(F)(F)F)C2)CC1 (configuration not stated) | -1.45
103 | CCCc1cc(C(=O)N2Cc3ccccc3C2)[nH]n1 | 2.02
104 | CC1CCN(S(=O)(=O)NC(C)Cc2ccco2)CC1 (configuration not stated) | 3.53
105 | CO[C@H]1CN(C(C)C)C[C@@H]1NC(=O)Nc1ccc(C(F)(F)F)cc1 | 2.05
106 | Cc1c(C(=O)NC2CCCC2)nnn1-c1ccccc1 | 11.4
107 | COc1ccc(C)cc1CN1CCCC1c1noc(C2CC2)n1 (configuration not stated) | 16.3
108 | COc1ccc(CN2CCC(c3nnc(-c4scnc4C)o3)CC2)cc1 | -5.03
109 | CC(=O)c1cccc(OCCCC(=O)N(C)Cc2cscn2)c1 | 0.175
110 | CCN(CC1CCOCC1)C(=O)CCNC(=O)c1ccccc1F | -43.1
111 | O[C@H]1CN(Cc2ccnc(N3CCCC3)n2)CC[C@@]12CCCO2 | 3.62
112 | Cc1cc(NCc2cccc(C#N)c2)ccc1C(=O)N(C)C | 7.06
